From ChEMBL document CHEMBL5252636, “Host-guest binding of tetracationic cyclophanes to photodynamic agents inhibits posttreatment phototoxicity and maintains antitumour efficacy” (RSC Med Chem, 2023) come the findings set out here.

A word on the solubility: it is the dissolved amount per volume that the medium holds.

The source made the active and inactive calls. No cut-off for these calls is given here.

One series concerns L02. Kind of series: Cytotoxicity against human L02 cells assessed as reduction in cell viability up to 100 microg/ml incubated for 24 hrs by MTT assay. It is filed as toxicity, cell-based. As to conditions: l02, 24 h, up to 100 µg/mL, in the assay text read “CCK-8 assay” for “MTT assay”. In a few lines:
(§1)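 CCK-8 viability assay. H9C2 cells were grown in DMEM with 10% FBS, and L02 cells in 1640 medium with 20% FBS, both at 37 °C in 5% CO₂. Cells were seeded at 1×10^4 per well, allowed to adhere for 24 h, then exposed to 0–100 µg/mL for 24 h. CCK-8 was added for 1 h and A450 read. Viability is expressed as % of untreated cells; six independent experiments.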
In general terms: Formazan colour is commonly taken as a measure of viable cells.

Series [1] is described as follows: Phototoxicity in laser irradiated BALB/c mouse implanted with mouse B16-F10 cells assessed as skin injury at 4 mg/kg, followed by sunlight irradiation for 0.5 hr and measured on day 11. As to conditions: in vivo, 264 h.
Series [2] is described as follows: Phototoxicity in laser irradiated BALB/c mouse implanted with mouse B16-F10 cells assessed as pathological changes in lung at 4 mg/kg, followed by sunlight irradiation for 0.5 hr and measured on day 3 by H and E staining based analysis. As to conditions: in vivo.
In series [3] the test system is B16-F10. Kind of series: Antitumor activity against mouse B16-F10 cells implanted BALB/c mouse assessed as increase in tumor cell apoptosis at 4 mg/kg, iv by tunel staining based immunohistochemical analysis.
Series [4] can be described thus: Hemolytic activity in human RBC assessed as hemolysis up to 100 microg/ml measured after 1 hr. Format: toxicity, cell-based, Erythrocyte. The note with it: red blood cells, up to 100 µg/mL, read-out: Activity. In a few lines:
(§2)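 Erythrocytes from Sprague Dawley rat or human O-type were used as a 5% (v/v) suspension in normal saline. They were incubated with compound (final 0–100 µg/mL) at 37 °C for 1 h, then centrifuged at 3000 rpm for 10 min at 4 °C. Hemoglobin in the supernatant was read at 545 nm. Saline served as 0% and deionized water as 100% hemolysis.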

Series [5] in a line: Phototoxicity in laser irradiated BALB/c mouse implanted with mouse B16-F10 cells at 2 mg/kg, followed by sunlight irradiation for 24 hr in presence of dopamine. As to conditions: in vivo, 96 h.
Series [6] in a line: Phototoxicity in laser irradiated BALB/c mouse implanted with mouse B16-F10 cells assessed as epidermal thickening at 4 mg/kg, sc administered for 3 days followed by sunlight irradiation for 0.5 hr and […] by H and E staining based analysis. Format: toxicity, organism-based. As to conditions: in vivo, iv, in the assay text read “iv administered” for “sc administered”. In a few lines:
(§3)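 Female nude BALB/c mice, 7–8 weeks old, received 1×10^5 B16F10 cells s.c. on the right front back (n=8). At ~20 mm³, mice got Photofrin 4.0 mg/kg i.v. and were kept dark for 24 h. Tumours were then lit with a 635 nm laser (145 mW/cm², 7 min), followed within 30 min by compound 4.0 mg/kg i.v. On day 3 came a solar simulator (100 mW/cm², 30 min). Tumour volume (L×W²/2) was measured daily, skin imaged every 2 days, and H&E done on day 13.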

Series [7] is described as follows: Phototoxicity in laser irradiated BALB/c mouse implanted with mouse B16-F10 cells at 2 mg/kg, followed by sunlight irradiation for 24 hr. The note with it: in vivo, 96 h.
The test system of series [8] is B16-F10. Kind of series: Antitumor activity against mouse B16-F10 cells implanted BALB/c mouse assessed as reduction in size at 4 mg/kg.
The nature of series [9]: Phototoxicity in laser irradiated BALB/c mouse implanted with mouse B16-F10 cells assessed as pathological changes in kidney at 4 mg/kg, sc administered for 3 days followed by sunlight irradiation for 0.5 hr and […] by H and E staining based analysis. As to conditions: in vivo, iv, in the assay text read “iv administered” for “sc administered”. It is filed as toxicity, organism-based. The method, boiled down:
as §3

The next series relates to H9c2. Kind of series: Cytotoxicity against rat H9c2 cells assessed as reduction in cell viability up to 100 microg/ml incubated for 24 hrs by MTT assay. As to conditions: h9c2, 24 h, up to 100 µg/mL, in the assay text read “CCK-8 assay” for “MTT assay”. Format: toxicity, cell-based. In a few lines: as §1
Series [10] is described as follows: Phototoxicity in laser irradiated BALB/c mouse implanted with mouse B16-F10 cells assessed as pathological changes in skin at 4 mg/kg, followed by sunlight irradiation for 0.5 hr and measured on day 3 by H and E staining based analysis. The note with it: in vivo.
Series [11] can be described thus: Phototoxicity in laser irradiated BALB/c mouse implanted with mouse B16-F10 cells assessed as hair follicle enlargement at 4 mg/kg, sc administered for 3 days followed by sunlight irradiation for 0.5 hr and […] by H and E staining based analysis. The note with it: in vivo, iv, in the assay text read “iv administered” for “sc administered”. Format: toxicity, organism-based. In a few lines:
as §3

A short description of series [12]: Hemolytic activity in rat RBC assessed as hemolysis up to 100 microg/ml measured after 1 hr. Format: toxicity, cell-based, Erythrocyte. The note with it: red blood cells, up to 100 µg/mL, read-out: Activity. The method, boiled down: as §2
Series [13] is described as follows: Phototoxicity in laser irradiated BALB/c mouse implanted with mouse B16-F10 cells assessed as increase in tumor volume at 4 mg/kg, followed by sunlight irradiation for 0.5 hr and measured on day 13. The note with it: in vivo, 312 h.
Series [14] can be described thus: Water solubility of compound. It is filed as physicochemical.

On to `[Cl-].[Cl-].[Cl-].[Cl-].c1cc2ccc1C[n+]1ccc(cc1)-c1ccc3cc(ccc3c1)-c1cc[n+](cc1)Cc1ccc(cc1)C[n+]1ccc(cc1)-c1ccc3cc(ccc3c1)-c1cc[n+](cc1)C2`, for which the Activity result in the series with L02 is recorded as “>= 90%”; in series [1], “Non-Toxic”; in series [2], 41%; in [5], “Non-Toxic”; in [6], “Non-Toxic”; in series [7] it was “Non-Toxic”. For the same compound, the Activity in the series with B16-F10 [8] is reported as 26 mm3; in series [9], 66%; with H9c2, “>= 90%”; in series [10], 67%; in [11], “Non-Toxic”; in [13] it was 1344 mm3. Also, in the series on B16-F10 [3], the outcome was Active. Besides, the hemolysis at 1 h in series [4] and in [12] was ≤ 5% throughout.

`C[n+]1ccc(-c2ccc3cc(-c4cc[n+](C)cc4)ccc3c2)cc1.[Cl-].[Cl-]`: in series [14], the concentration in solution (solubility) was 3.5 mM.

As to `C[n+]1ccc(-c2ccc(-c3cc[n+](C)cc3)c3ccccc23)cc1.[Cl-].[Cl-]`, in series [14], the solubility amounted to 13.1 mM.

`C[n+]1ccc(-c2cccc3c(-c4cc[n+](C)cc4)cccc23)cc1.[Cl-].[Cl-]` had a solubility in [14] of 20.7 mM.
